Screens (PubChem BioAssay)
RAD52 inh = RAD52 DNA annealing inhibitors, primary screen, biochemical, FRET, single point, set 2; DNA repair protein RAD52 homolog (Homo sapiens), P43351; recombinant RAD52 DNA annealing, FRET fluorescence; inhibition, % at 18.7 µM; actives 0.46% (n = 360,000);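 active means every replicate showing at least 50% inhibition; inconclusive means mean inhibition at least 50% but not in every replicate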
Target sequence (P43351 whole entry, looked up): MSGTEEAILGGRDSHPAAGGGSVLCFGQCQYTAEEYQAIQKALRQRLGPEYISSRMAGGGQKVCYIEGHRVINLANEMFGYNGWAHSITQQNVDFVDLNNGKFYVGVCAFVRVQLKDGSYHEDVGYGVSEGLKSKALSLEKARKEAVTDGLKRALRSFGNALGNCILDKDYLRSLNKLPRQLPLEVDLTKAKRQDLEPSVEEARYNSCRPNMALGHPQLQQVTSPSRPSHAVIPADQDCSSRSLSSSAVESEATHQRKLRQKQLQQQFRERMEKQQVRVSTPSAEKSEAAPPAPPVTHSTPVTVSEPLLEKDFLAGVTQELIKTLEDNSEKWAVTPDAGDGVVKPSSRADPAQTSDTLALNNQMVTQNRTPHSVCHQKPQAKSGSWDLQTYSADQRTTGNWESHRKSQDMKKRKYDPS
Casp6 inh = human caspase-6 inhibitors, primary screen, biochemical, VEID-R110 fluorescence, single point, set 2; actives 0.53% (n = 350,000); AID 686996, 2013; inhibition, % at 12.5 µM; P55212; purified caspase-6, Z-VEID-R110 cleavage fluorescence;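 active means mean inhibition across replicates at least about 35%, with every replicate also reaching that limit, limit read from the data; inconclusive means only one of the two criteria met; inactive means neither criterion met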
RAD54 branch = inhibitors of human RAD54 branch migration, primary screen, biochemical, fluorescence, single point; RAD54 Holliday junction branch migration, FAM/BHQ fluorescence; actives 0.14% (n = 360,000); DNA repair and recombination protein RAD54-like (Homo sapiens), Q92698; inhibition, % at 10.4 µM;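 active means mean normalized replicate activity at least 40 and at least half of replicates scoring 40 or more; inconclusive means only one of the two criteria met; inactive means mean below 40 and under half of replicates reaching 40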;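 further: inhibitors cause a drop in the FAM fluorescence signal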
S100A4 inh HTS = inhibitors of S100A4-myosin IIA peptide binding, primary screen, biochemical, fluorescence polarization, TAMRA-MyoIIA peptide | inhibition, % at 10.7 µM | Protein S100-A4 (Homo sapiens), P26447 | actives 0.14% (n = 360,000) | AID 652163, 2013;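 active means mean inhibition of at least 70% across replicates, with every replicate also reaching that level; inconclusive means mean inhibition reaches 70% but some replicates fall short; inactive means mean inhibition below 70%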
Target sequence (P26447 whole entry, looked up): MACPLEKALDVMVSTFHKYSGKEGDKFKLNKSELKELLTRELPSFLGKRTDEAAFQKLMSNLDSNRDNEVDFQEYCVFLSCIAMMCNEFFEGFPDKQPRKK
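Material: S100A4 monomer protein / Buffer or medium: 50 mM HEPES pH 7.2, 10 mM CaCl2, 100 mM KCl / Times: 5 min incubation before reading / Benchmarks: neutral control DMSO, positive control TFP / Reagent: labelled myosin peptide probe, 5 nM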
MLL AF4-AF9 inh = inhibitors of AF4 peptide binding to AF9, primary screen, biochemical, AlphaScreen, biotin-AF4 peptide, FLAG-AF9, single point | AID 651704, 2012 | inhibition, % at 10 µM | actives 0.47% (n = 350,000);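 active means every replicate reaching a set inhibition limit, whatever the replicate mean, cut at about 25% in these data; inconclusive means mean inhibition reaches that limit but some replicates miss it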
XiGFP reactiv = activators of inactive X chromosome reactivation, primary screen, imaging, XiGFP fibroblasts, GFP high-content imaging, set 2; AID 743238, 2013; actives 0.055% (n = 360,000); activation, % at 7.58 µM; XiGFP mouse fibroblasts, % GFP-positive cells imaging, 3 d; cells co-treated with 5-aza-dC sensitizer; scaled so ellipticine positive control = 100%;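 active means mean normalized replicate activation at least 10% and every replicate at or above 10%; inconclusive means only one of the two criteria met; inactive means mean below 10% and not all replicates reach 10%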
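System: 68-5-11 XiGFP fibroblast line; Timing: 3 days compound exposure; Compound dosing: one concentration, pinned; Benchmarks: positive control ellipticine, 6 µM final; Buffer or medium: DMEM containing 5-aza-dC.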
Hits are given with their value; n = inactive; u = inconclusive; x = no result given; ! = not active in a repeat. The list is not random: actives were taken first. Their share in the collection is about 1.3%.

SMILES	RAD52 inh	Casp6 inh	RAD54 branch	S100A4 inh HTS	MLL AF4-AF9 inh	XiGFP reactiv
O=[N+]([O-])c1ccc(COc2ccccc2CN2CCCCC2)cc1	n	n	n	n	n	n
CC(C)NC(=O)N(C)C[C@@H]1Oc2cc(C#CC3CC3)ccc2S(=O)(=O)N([C@H](C)CO)C[C@@H]1C	n	n	n	n	n	n
Cc1ccc2c(c1)c1c(n2CC(O)CN2CCCCC2C)CCCC1 (stereo not given)	n	n	n	n	n	n
O=C(O)CCCN1C(=O)/C(=C\c2ccc(-c3nc4ccccc4s3)o2)SC1=S	n	43	n	n	n	n
O=C(C[C@@H]1CC[C@H]2[C@@H](COC[C@@H](O)CN2S(=O)(=O)c2ccc(F)cc2)O1)NCC1CCCCC1	70.3	n	n	n	30.8	n
Cc1cc2nc(/N=C(\N)NC(=O)C(C)C)nc(C)c2cc1C	n	n	n	n	n	n
CC(=O)Nc1ccc(S(=O)(=O)NC2=C(N3CCN(C)CC3)C(=O)c3ccccc3C2=O)cc1	n	44.0	n	n	n	n
COc1ccccc1CN1C[C@@H]2N[C@H](C1)C2c1ccc(/C=C/c2ccccc2)cc1 (stereo not given in full)	68.0	n	x	n	29.9	n
Nc1ccc(S(=O)(=O)Nc2nc3ccccc3o2)cc1	n	61.7	n	n	n	n
C[C@@H]1CCCCO[C@H](CN(C)Cc2ccccc2)[C@H](C)CN([C@@H](C)CO)C(=O)c2cc(NS(=O)(=O)c3ccc(F)cc3)ccc2O1	n	n	n	n	n	n
COc1ccc(NC(=O)N(C)C[C@H]2OCCCC[C@H](C)Oc3ccc(NC(=O)C4CCCCC4)cc3C(=O)N([C@@H](C)CO)C[C@@H]2C)cc1	n	n	n	n	n	n
CO[C@H]1CN(C)C(=O)c2cc(NC(=O)C3CCCC3)ccc2OC[C@@H](C)N(C(=O)CC2CC2)C[C@H]1C	n	n	n	n	n	n
COc1ccc2c3c(n(C)c2c1)[C@H](CO)N(C(=O)Nc1ccc(F)cc1)CC31CN(C(=O)NC(C)C)C1	x	x	x	x	x	n
COc1ccc2c3c(n(C)c2c1)[C@H](CO)NCC31CCN(Cc2ccc(Cl)cc2)CC1	x	x	x	x	44	n
O=C1Nc2cc(Cl)cnc2N2CCCC12 (stereo not given)	n	40	n	n	n	n
COc1ccc2c3c(n(C)c2c1)[C@@H](CO)NCC31CCN(Cc2ccc(Cl)cc2)CC1	x	x	x	x	x	n
O=C(NC1CCCCC1)NC1CCN(C(=S)NCc2ccco2)CC1	x	x	n	x	x	x
Cc1cc2[nH]c3c4ccccc4nc(C)c3c2cc1C	83	n	91	n	n	n
CN(C)C(=O)[C@@H]1[C@@H](CO)[C@@H]2Cn3c(ccc(C4=CCCC4)c3=O)[C@H]1N2C(=O)Nc1ccccc1	n	n	n	n	n	n
CC(C)NC(=O)Nc1ccc2c(c1)C(=O)N(C)[C@@H]1CC[C@H](CC(=O)NC3CCCCC3)O[C@@H]1CO2	x	x	n	x	x	n
O=C1C(=Cc2ccco2)CCC1=Cc1ccco1	n	88	n	n	n	n
C#CCOCCOCCOCCNc1nc(N2CCN(C(=O)[C@H]([C@@H](C)CC)n3cc([C@@H](N)Cc4ccc(O)cc4)nn3)CC2)nc(N2CCN(C(=O)[C@H]([C@@H](C)CC)n3cc([C@@H](N)Cc4ccc(O)cc4)nn3)CC2)n1	n	n	n	n	n	n
C[C@@H]1CN([C@@H](C)CO)C(=O)c2cc(C#CCc3ccccc3)cnc2O[C@H]1CN(C)CC1CCCC1	n	n	n	n	n	n
C[C@H]1CN([C@@H](C)CO)C(=O)c2cc(C#CC3CCCCC3)cnc2O[C@H]1CN(C)Cc1cncnc1	n	n	n	98	n	n
CC(NC(=O)c1ccccc1F)c1nnc(SCC(=O)Nc2nnc(C3CC3)s2)n1C (stereo not given)	n	n	n	93	n	n
SMILES	RAD52 inh	Casp6 inh	RAD54 branch	S100A4 inh HTS	MLL AF4-AF9 inh	XiGFP reactiv
CN(C)c1ccc2c(c1)[C@H]1C[C@H](CC(=O)NCCN3CCCCC3)O[C@@H](CO)[C@H]1O2	n	n	52.6	n	n	n
CC1NC2(C(=O)N(Cc3ccccc3)c3ccccc32)C2C(=O)N(c3ccccc3)C(=O)C12 (stereo not given)	n	n	n	86	n	n
Cc1cc(N/N=C/c2ccc([N+](=O)[O-])o2)nc2ccccc12	n	n	x	n	n	43
CN(C)CC(=O)N1CC2(C1)[C@@H](c1ccccc1)[C@@H](CO)N2S(C)(=O)=O	n	n	x	91	n	n
C[C@@H]1CCCCO[C@@H](CN(C)Cc2ccccc2)[C@H](C)CN([C@H](C)CO)C(=O)c2cc(NS(=O)(=O)c3ccc(Cl)cc3)ccc2O1	61	n	n	n	n	n
COCC(=O)N1[C@H](CO)[C@H](c2ccc(-c3ccccc3)cc2)C12CN(C(C)=O)C2	n	n	x	n	n	n
c1coc(-c2nc(-c3ccco3)c(-c3ccco3)nc2-c2ccco2)c1	x	x	n	x	x	x
C[C@@H]1CN([C@@H](C)CO)C(=O)Cc2cc(NC(=O)Nc3cccc4ccccc34)ccc2O[C@H]1CN(C)Cc1ccc2c(c1)OCO2	54	n	n	n	n	n
O=C(NCC[C@@H]1CC[C@@H](NC(=O)c2cccnc2)[C@H](CO)O1)Nc1ccc(C(F)(F)F)cc1	n	n	n	n	25.9	n
COc1cccc(C(=O)N2CCN(Cc3cc(Br)ccc3OC)CC2)c1	x	x	n	x	x	x
Cc1ccccc1N1C(=O)Cc2ccccc2C1=O	n	54	n	n	n	n
COc1ccc2c3c([nH]c2c1)[C@@H](CO)N(Cc1nccs1)CC31CCN(Cc2cncnc2)CC1	50	x	x	n	n	n
COc1ccc(Cc2c3cc(OC)c(OC)cc3cc[n+]2C)cc1OC	x	x	n	x	x	x
COc1ccc(NC(=O)Nc2ccc3c(c2)[C@@H]2C[C@H](CC(=O)N4CCc5ccccc5C4)O[C@H](CO)[C@@H]2O3)cc1	n	n	n	n	n	n
